Shown are actives, neighbours in structure and some others; about 2.4% of the full set was active somewhere.
RanGTP-Impb inh = inhibitors of RanGTP-importin-beta interaction, primary screen, biochemical, FRET, CFP-Ran, YFP-importin-beta, homogeneous | AID 2216 | inhibition, % (test concentration not listed) | cell-free CFP-Ran/YFP-importin-beta FRET ratio | 1.1% of 300,000 active;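 active = more than half of the replicate wells show a fall in the fluorescence ratio signal beyond about 16%, limit read from the data, passing the limit was not always enough; inconclusive = exactly half of the replicate wells pass the set limit; inactive = fewer than half of replicates pass the limit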;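 note: 0% = DMSO wells and 100% = Ran loaded with GDP instead of GTP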
EBV gp42 inh = inhibitors of Epstein-Barr virus glycoprotein 42 | Q1HVG2 | Fluorescence polarization binding assay, mP read-out | inhibition, % (tested at 21.74 µM) | 0.42% of 220,000 active; in the data active = inhibition above about 50%
Target sequence (Q1HVG2 whole entry, looked up): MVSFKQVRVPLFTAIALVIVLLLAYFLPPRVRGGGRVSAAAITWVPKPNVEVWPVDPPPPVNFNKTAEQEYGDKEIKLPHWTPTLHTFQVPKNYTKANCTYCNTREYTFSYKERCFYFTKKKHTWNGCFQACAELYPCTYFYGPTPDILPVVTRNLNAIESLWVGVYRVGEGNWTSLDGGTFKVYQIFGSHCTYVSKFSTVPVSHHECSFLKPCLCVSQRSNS
Runt-SMMHC FRET = Runt domain-CBFb-SMMHC interaction inhibition; inhibition, % at 20 µM; 0.74% of 220,000 active; AID 1434; Cerulean-Runt/Venus-CBFb-SMMHC FRET ratio 530/480, 1 h;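 active = mean inhibition across duplicate retests at 20 µM reaching about 50%, limit read from the data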;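 note: 0% = DMSO wells and 100% = wells with excess untagged CBFb-SMMHC; inhibitors lower the FRET ratio by blocking Runt binding to CBFb-SMMHC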
MEX-5 binding = C. elegans MEX-5 TCR-2 RNA binding activity; Q9XUB2; MEX-5/FITC-TCR2 RNA binding, fluorescence polarization; hits give low values; activity score (negative = inhibition of binding), % at 10 µM; 0.38% of 300,000 active; AID 1832;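 active = inhibition past about -25% in most replicates, and total fluorescence under double the plate's negative control median, limit read from the data; inconclusive = replicates evenly split on the limit, or fluorescence at least double controls; inactive = too little inhibition in most replicates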;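 note: 0% = DMSO and -100% = 5 µM competing unlabeled TCR2 RNA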
Target sequence (Q9XUB2 whole entry, looked up): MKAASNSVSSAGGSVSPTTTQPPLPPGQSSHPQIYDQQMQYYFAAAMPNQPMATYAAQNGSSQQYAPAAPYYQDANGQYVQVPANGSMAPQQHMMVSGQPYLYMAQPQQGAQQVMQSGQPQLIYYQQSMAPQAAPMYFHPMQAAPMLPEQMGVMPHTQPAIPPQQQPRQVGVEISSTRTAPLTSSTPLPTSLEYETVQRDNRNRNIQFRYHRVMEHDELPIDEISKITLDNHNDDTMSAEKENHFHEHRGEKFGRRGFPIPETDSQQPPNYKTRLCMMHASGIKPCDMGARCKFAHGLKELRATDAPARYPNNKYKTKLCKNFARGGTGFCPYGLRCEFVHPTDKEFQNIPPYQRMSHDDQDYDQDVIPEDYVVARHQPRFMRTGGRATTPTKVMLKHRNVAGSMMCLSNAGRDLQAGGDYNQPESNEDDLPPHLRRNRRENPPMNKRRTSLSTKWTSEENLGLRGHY
LANA-H2A inh = blocks KSHV LANA binding to histone H2A/H2B; Q9QR71; cell-free LANA-H2A/H2B peptide, fluorescence polarization; inhibition, % (concentration not given with the values); 0.6% of 320,000 active; AID 2629; in the data active = inhibition mostly above about 10%, no sharp cut-off; inactive = mostly below about 6.7%
Runt-CBFb FRET = blocks binding of human RUNX1 Runt domain to CBFb. Q01196+Q13951. Cerulean-Runt/Venus-CBFb FRET ratio 530/480, 1 h. inhibition, % at 20 µM. 0.46% of 220,000 active;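 active = inhibition over about 50% at 20 µM in the single-dose screen, limit read from the data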;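 note: 0% = DMSO wells and 100% = excess unlabeled CBFb competitor control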
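test system = Cerulean-tagged RUNX1 Runt domain (FRET donor) fusion protein | reagent = Venus-CBFb binding partner, 100 nM | incubation = protein complex preformed 1 h, compound exposure 1 h, room temperature, dark | detection = FRET fluorescence | read-out basis = loss of energy transfer signal | controls = 5 µM unlabeled CBFb as full-inhibition high control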
YIC FRET counter = counter-screen for RanGTP-importin-beta inhibitors: YIC FRET probe; IC50, µM; 40% of 1,000 active; Purified YIC probe, intramolecular FRET ratio YFP/CFP; AID 435026; shares compounds with RanGTP-Impb inh;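 active = fitted half-maximal inhibitory concentration no more than tenfold above the top dose tested; inconclusive = flat fit with 30 to 70% activity, or poor fit; inactive = half-maximal concentration beyond tenfold above the top dose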
Numbers without * were called inactive; ? = inconclusive; · = not tested or not shown.

SMILES | RanGTP-Impb inh | EBV gp42 inh | Runt-SMMHC FRET | MEX-5 binding | LANA-H2A inh | Runt-CBFb FRET | YIC FRET counter
CCCCN(C(=O)c1cc2ccccc2o1)c1c(N)n(CC(C)C)c(=O)[nH]c1=O | 0 | -11 | 0 | 1 | 0 | 0 | ·
CCNNC(=O)C(O)(Cc1ccccc1)Cc1ccccc1 | -1 | · | · | -1 | 3 | · | ·
CCN(CC)S(=O)(=O)c1ccc(N2CCOCC2)c(NC(=O)Cc2cccc3ccccc23)c1 | 2 | -18 | -5 | -1 | -1 | -2 | ·
O=C(O)c1ccc(NC(=O)c2ccco2)c(NC(=O)c2ccco2)c1 | -1 | · | · | 3 | -2 | · | ·
CCOc1ccc(C2C(C(=O)OC)=CN(CCOC)C=C2C(=O)OC)cc1 | 21* | -17 | 107* | -5 | 6 | 102* | 15*
COCCNC(=O)C(=O)NCC1OCCN1S(=O)(=O)c1cc(F)ccc1F (configuration not stated) | 2 | · | · | -3 | -9 | · | ·
O=c1cc(N2CCc3ccccc32)[nH]c(=O)n1-c1ccc(Br)cc1 | -7 | -4 | 7 | -3 | · | 7 | ·
O=C(CCN=C1NS(=O)(=O)c2ccccc21)OCC(=O)c1ccccc1Cl | 1 | · | · | 1 | 1 | · | ·
Cc1ccc2cc(C#N)c(N3CCCN(S(=O)(=O)c4ccc(F)cc4)CC3)nc2c1 | 18* | -7 | 46 | 2 | 2 | 5 | 25*
COc1ccc2c(C)c(C(=O)N3CC[C@@H](N4CCC(O)CC4)[C@H](O)C3)oc2c1 | 16* | · | · | 1 | -5 | · | >50
CCc1cc(=O)oc2c(CNCc3ccc(OC)cc3OC)c(O)c(Cl)cc12 | 34* | · | · | -4 | 2 | · | 32*
Nc1nc2nc(-c3ccc(OCc4ccccc4)cc3)cc(C(F)(F)F)n2n1 | 34* | -28 | 92* | 3 | -1 | 80* | 5*
CCCCOc1ccc(OCCSc2nc3ccccc3n2CC(=O)O)cc1 | 18* | · | · | 0 | 0 | · | >50
CC(C)(C)c1ccc(C(=O)NNc2cc(N3CCCCC3)nc(N3CCCCC3)n2)cc1 | 5 | -1 | -4 | -2 | 18 | -10 | ·
Cc1cccc(C)c1N1CCN(S(=O)(=O)c2ccc(F)cc2)CC1 | 19* | -4 | -1 | 0 | 4 | 0 | >50
COc1ccc(OC)c(-n2c(N)c(C(=O)NCC3CCCO3)c3nc4ccccc4nc32)c1 (configuration not stated) | 11 | 10 | 34 | 0 | · | 15 | ·
CCNC(=O)NC(=O)COC(=O)C1CSC2(C)CCC(=O)N12 (configuration not stated) | -4 | -7 | -1 | 0 | -10 | -1 | ·
CSc1nsc2nc(=O)c(/C=C3\C=Nc4ccccc43)c(N)n12 | 26* | -1 | 51* | ? | -23 | 14 | 28*
O=C(NCCO)/C(=C\c1cccc([N+](=O)[O-])c1)NC(=O)c1ccco1 | ? | -2 | -1 | -1 | -5 | 0 | ·
COC(=O)c1ccccc1NC(=O)COC(=O)CO/N=C(\C)c1ccc2c(c1)OCO2 | 1 | · | · | 4 | -2 | · | ·
Cc1ccc(C2=CC(c3ccccc3)n3ncnc3N2)cc1 (configuration not stated) | -5 | · | · | 0 | -1 | · | ·
COc1cccc(/C=N/NC(=O)Cn2cnc3c2c(=O)n(C)c(=O)n3C)c1OC | 2 | -7 | -2 | 2 | 2 | 0 | ·
COC(=O)N(C)C[C@H]1OCc2cn(nn2)CCCC(=O)N([C@@H](C)CO)C[C@H]1C | · | · | · | · | · | · | >50
Cc1ccc(NC(=O)/C=C/C(=O)O)c(NC(=O)c2ccccc2)c1 | 1 | · | · | 4 | 1 | · | ·
CC(C)S(=O)(=O)c1nsc2nc(=O)c(/C=C3\C=Nc4ccccc43)c(N)n12 | 31* | 1 | 80* | 13 | 6 | 35 | 9.7*
SMILES | RanGTP-Impb inh | EBV gp42 inh | Runt-SMMHC FRET | MEX-5 binding | LANA-H2A inh | Runt-CBFb FRET | YIC FRET counter
Cc1c(S(=O)(=O)N2CCCC(C(=O)O)C2)cnn1C (configuration not stated) | 22* | -15 | -1 | -1 | 1 | 0 | >50
CC1(C)CC(=O)C2=C(C1)OC1=C(C(=O)CC(C)(C)C1)C2c1ccc(O)c([N+](=O)[O-])c1 | 0 | 2 | -1 | 1 | 0 | -3 | ·
CCOC(=O)CSc1nnc(CSc2nc3sc4c(c3c(=O)[nH]2)CCCC4)n1-c1ccccc1 | 32* | 12 | -13 | -2 | 2 | -10 | >50
Cc1ccc(OCC(=O)c2cc(C)n(CC(F)(F)F)c2C)c([N+](=O)[O-])n1 | 20* | -12 | 9 | 1 | -2 | 17 | >50
O=C(c1cccc(-c2ccccc2)c1)N1CC[C@@H](N2CCC(O)CC2)[C@H](O)C1 | 25* | · | · | -3 | -12 | · | >50
CCn1c(C)cc(O)cc1=O | -1 | -15 | 1 | -1 | -2 | 3 | ·
O=c1cn[nH]c2ccccc12 | 21* | -10 | -10 | 0 | -2 | 2 | >50
Cc1cnc(C(=O)Nc2ccc(S(=O)(=O)N(C(C)C)C(C)C)cc2)cn1 | 20* | · | · | 1 | -4 | · | >50
Oc1c(C=Nc2ccccc2)sc(=S)n1Cc1ccccc1 | 39* | -58 | 46 | -43* | -3 | 12 | 44*
CCn1c(O)c(C=Nc2ccccc2)sc1=S | 37* | 0 | 68* | -3 | 1 | 35 | 17*
N#C/C(=C\c1ccc(O)c(Br)c1)C(=O)NCc1ccccc1 | 43* | -4 | 134* | -1 | -4 | 104* | 20*
CCN1CCc2c(sc(NC(=O)C3CCCCC3)c2C(=O)OC)C1 | 42* | · | · | -1 | -1 | · | >50
O=C(Cc1cccs1)NCCS(=O)(=O)N1CCN(c2ccccc2F)CC1 | 2 | · | · | -1 | -3 | · | ·
Nc1c(C(=O)NC2CCCC2)c2nc3ccccc3nc2n1/N=C/c1ccco1 | 26* | 10 | 25 | 0 | -12 | 21 | 9.5*
CCOc1ccc(CC(=O)NCC2(N3CCCCC3)CCCCC2)cc1 | -2 | -23 | -2 | 1 | -2 | -1 | ·
COc1ccc(C(=O)N2CCOC2CNC(=O)C(=O)NCc2ccc(F)cc2)cc1 (configuration not stated) | -3 | · | · | 0 | 4 | · | ·
Cc1ccc(S(=O)(=O)N(C)Cc2ccc(C(=O)N/N=C3\CC(=O)CC(C)(C)C3)cc2)cc1 | 19* | -10 | 3 | 5 | -2 | -4 | >50
O=C(O)c1cccc(-n2cccc2/C=C2/NC(=O)N(c3cccc(Cl)c3)C2=O)c1 | 0 | -25 | 29 | · | 3 | 20 | ·

Source: PubChem BioAssay (several laboratories)
